Published values from different studies.
Target: Acetylcholinesterase (ACHE, Homo sapiens, UniProt P22303)
Mode: inhibitor

Compound | assay | IC50 [µM]
Cn1cc(-c2cc(C(=O)NN=Cc3cccc(Br)c3)no2)c2ccccc21 | enzyme activity | > 100
C#CCN(C)CCCCCCOc1cccc(CN(C)c2c3c(nc4ccccc24)CCCC3)c1 | enzyme activity, Ellman | 1.16
O=[N+]([O-])c1c[nH]c(-c2n[nH]c(=S)n2/N=C/c2ccc(Oc3ccccc3)cc2)c1 | enzyme activity, Ellman | 19.3
O=C(NCCN1CCCCC1)c1ccc([N+](=O)[O-])cc1 | enzyme activity, Ellman | 2.4
O=[N+]([O-])c1c[nH]c(-c2n[nH]c(=S)n2/N=C/c2ccc(Cl)cc2[N+](=O)[O-])c1 | enzyme activity, Ellman | 15.1
C#CCN(C)CCCCCCOCc1ccc(CN(C)c2c3c(nc4ccccc24)CCCC3)cc1 | enzyme activity, Ellman | 1.57
Cn1cc(-c2cc(C(=O)NN=Cc3ccncc3)no2)c2ccccc21 | enzyme activity | > 100
O=C(NCCN1CCCCC1)c1cccc(Cl)c1 | enzyme activity, Ellman | 0.63
O=[N+]([O-])c1c[nH]c(-c2n[nH]c(=S)n2/N=C/c2ccc(Br)c(Cl)c2)c1 | enzyme activity, Ellman | 22.9
C#CCN(C)CCCCOCc1ccc(CN(C)c2c3c(nc4ccccc24)CCCC3)cc1 | enzyme activity, Ellman | 2.36
O=[N+]([O-])c1c[nH]c(-c2n[nH]c(=S)n2/N=C/c2ccc(F)c([N+](=O)[O-])c2)c1 | enzyme activity, Ellman | 15.5
C#CCN(C)CCCCCOc1cccc(CN(C)c2c3c(nc4ccccc24)CCCC3)c1 | enzyme activity, Ellman | 2.6
COc1ccc(S(=O)(=O)Oc2ccc3ccccc3c2C=NNC(=O)c2ccc(F)cc2)cc1 | enzyme activity, Ellman | 0.114
O=C(NCCN1CCCCC1)c1ccccc1Cl | enzyme activity, Ellman | 0.09
COc1cccc(C=NNC(=O)c2cc(-c3cn(C)c4ccccc34)on2)c1OC | enzyme activity | > 100
O=[N+]([O-])c1c[nH]c(-c2n[nH]c(=S)n2/N=C/c2ccc(Cl)c(Cl)c2)c1 | enzyme activity, Ellman | 14.2
O=C(NCCN1CCCCC1)c1ccc(F)cc1 | enzyme activity, Ellman | 3.1
Cn1cc(-c2cc(C(=O)NN=Cc3ccccc3O)no2)c2ccccc21 | enzyme activity | > 100
C#CCN(C)CCCCCCCCOc1cccc(CN(C)c2c3c(nc4ccccc24)CCCC3)c1 | enzyme activity, Ellman | 4.33
CNC(=O)c1ccc(-c2cnn3ccc(C(=O)N(C)c4ccc(Cl)c(C(=O)OC)c4)cc23)cc1 | cell-free assay | > 30
COc1ccc(S(=O)(=O)Oc2cc(OC)ccc2C=NNC(=O)c2ccc(F)cc2)cc1 | enzyme activity, Ellman | 0.0919
